Experimental data from ChEMBL document CHEMBL1142981, “Identification and synthesis of a novel selective partial PPARdelta agonist with full efficacy on lipid metabolism in vitro and in vivo” (J Med Chem, 2007).
Calls of active or inactive are those of the source. No cut-off for these calls is given here.

Key:
[1] = biological target: T1, Peroxisome proliferator-activated receptor delta (Mus musculus, UniProt P35396); assay: (§1) Agonist activity at mouse PPAR delta expressed in HEK293 cells by PPAR-GAL4 transactivation assay; format: functional, cell-based
T1 sequence (P35396 whole entry): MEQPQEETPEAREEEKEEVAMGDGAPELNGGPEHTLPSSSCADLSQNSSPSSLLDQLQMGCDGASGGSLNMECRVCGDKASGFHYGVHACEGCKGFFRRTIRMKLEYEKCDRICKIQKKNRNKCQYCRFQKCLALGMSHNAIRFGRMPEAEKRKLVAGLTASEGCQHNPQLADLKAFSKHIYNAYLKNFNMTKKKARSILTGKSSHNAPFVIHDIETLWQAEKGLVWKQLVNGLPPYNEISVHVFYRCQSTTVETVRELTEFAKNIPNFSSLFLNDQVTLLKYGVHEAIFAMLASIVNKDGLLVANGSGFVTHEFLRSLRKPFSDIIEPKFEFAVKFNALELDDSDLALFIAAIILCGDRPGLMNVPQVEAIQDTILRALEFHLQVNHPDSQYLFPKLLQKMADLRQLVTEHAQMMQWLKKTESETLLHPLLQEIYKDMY

[2] = biological target: T2, Peroxisome proliferator-activated receptor delta (Mus musculus) (UniProt P35396); assay: as §1; format: functional, cell-based
T2 sequence (whole entry): T1 sequence (P35396 whole entry)

[3] = test system: Mus musculus; assay: Decrease in insulin level in human ApoB100/CETP transgenic mouse at 5 mg/kg, po after 6 weeks by ELISA relative to control; format: functional; set-up: scale not given: the % may be the effect or the level left
[4] = biological target: T3, Peroxisome proliferator-activated receptor gamma (Mus musculus) (UniProt P37238); assay: Agonist activity at mouse PPAR gamma expressed in HEK293 cells up to 30 uM by PPAR-GAL4 transactivation assay; format: functional, cell-based
T3 sequence (whole entry): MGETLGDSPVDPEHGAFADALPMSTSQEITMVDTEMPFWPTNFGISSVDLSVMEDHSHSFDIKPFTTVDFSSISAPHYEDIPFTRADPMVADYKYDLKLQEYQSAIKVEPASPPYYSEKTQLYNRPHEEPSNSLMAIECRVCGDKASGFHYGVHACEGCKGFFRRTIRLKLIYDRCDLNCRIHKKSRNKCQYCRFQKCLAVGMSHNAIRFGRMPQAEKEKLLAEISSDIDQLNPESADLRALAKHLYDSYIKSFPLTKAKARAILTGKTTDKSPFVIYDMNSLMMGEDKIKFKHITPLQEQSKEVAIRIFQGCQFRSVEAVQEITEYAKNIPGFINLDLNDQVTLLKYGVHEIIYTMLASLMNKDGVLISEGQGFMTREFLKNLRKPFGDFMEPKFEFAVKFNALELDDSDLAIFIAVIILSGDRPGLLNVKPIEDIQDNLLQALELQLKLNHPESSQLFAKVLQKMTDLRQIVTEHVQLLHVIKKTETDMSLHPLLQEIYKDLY

[5] = test system: Mus musculus; assay: Decrease in HbA1c level in human ApoB100/CETP transgenic mouse at 5 mg/kg, po after 6 weeks relative to control; format: functional; set-up: scale not given: the % may be the effect or the level left
[6] = biological target: T4, Peroxisome proliferator-activated receptor delta (Homo sapiens, UniProt Q03181)
T4 sequence (Q03181 whole entry): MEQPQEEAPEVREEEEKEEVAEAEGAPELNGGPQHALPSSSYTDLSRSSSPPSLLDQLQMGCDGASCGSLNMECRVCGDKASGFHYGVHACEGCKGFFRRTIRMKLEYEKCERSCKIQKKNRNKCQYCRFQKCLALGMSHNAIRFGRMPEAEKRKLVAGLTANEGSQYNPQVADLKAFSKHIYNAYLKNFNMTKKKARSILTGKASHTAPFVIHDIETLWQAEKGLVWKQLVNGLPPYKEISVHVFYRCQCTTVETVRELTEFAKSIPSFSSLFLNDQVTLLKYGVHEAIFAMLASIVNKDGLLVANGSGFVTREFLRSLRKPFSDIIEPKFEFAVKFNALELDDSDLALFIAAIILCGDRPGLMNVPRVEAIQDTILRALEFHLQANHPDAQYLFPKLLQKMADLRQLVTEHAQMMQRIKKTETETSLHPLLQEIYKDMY

[7] = test system: Mus musculus; assay: Decrease in glucose level in human ApoB100/CETP transgenic mouse at 20 mg/kg, po after 6 weeks relative to control; format: functional; set-up: scale not given: the % may be the effect or the level left
[8] = test system: L6; assay: Effect on glucose oxidation in rat L6 cells; format: functional, cell-based
Summary of the method: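 Differentiated rat L6 cells handled as for the fatty acid oxidation assay, with tritiated palmitate replaced by 10 µCi/mL [5-3H]-D-glucose; oxidation measured as 3H-H2O released into medium after TCA stop, collected by overnight equilibration at 50 °C and scintillation counting. FCCP served as positive control.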

[9] = test system: Mus musculus; assay: Decrease in glucose level in human ApoB100/CETP transgenic mouse at 5 mg/kg, po after 6 weeks relative to control; format: functional; set-up: scale not given: the % may be the effect or the level left
[10] = biological target: T5, Peroxisome proliferator-activated receptor alpha (Mus musculus) (UniProt P23204); assay: Agonist activity at mouse PPAR alpha expressed in HEK293 cells up to 30 uM by PPAR-GAL4 transactivation assay; format: functional, cell-based
T5 sequence (whole entry): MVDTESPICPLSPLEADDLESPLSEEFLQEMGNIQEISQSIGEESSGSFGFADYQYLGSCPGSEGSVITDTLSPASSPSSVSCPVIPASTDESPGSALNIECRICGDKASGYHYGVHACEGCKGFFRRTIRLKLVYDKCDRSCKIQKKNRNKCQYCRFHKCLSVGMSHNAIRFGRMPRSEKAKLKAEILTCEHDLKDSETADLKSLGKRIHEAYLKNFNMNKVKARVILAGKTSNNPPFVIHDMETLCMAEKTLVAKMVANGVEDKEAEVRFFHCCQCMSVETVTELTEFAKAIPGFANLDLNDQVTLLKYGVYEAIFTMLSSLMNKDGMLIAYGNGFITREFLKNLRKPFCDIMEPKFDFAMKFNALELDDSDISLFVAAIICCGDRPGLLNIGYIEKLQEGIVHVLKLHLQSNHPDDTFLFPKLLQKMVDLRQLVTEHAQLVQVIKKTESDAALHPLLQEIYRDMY

[11] = test system: Mus musculus; assay: Decrease in triglycerides level in human ApoB100/CETP transgenic mouse at 20 mg/kg, po after 6 weeks relative to control; format: functional; set-up: scale not given: the % may be the effect or the level left
[12] = Volume of distribution in Sprague-Dawley rat at 1.06 mg/kg, iv; format: ADME, organism-based; set-up: dose 1.06 mg/kg, route intravenous; conditions: in vivo, read-out: Vss
Summary of the method: (§2)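 Male SD rats received a single p.o. or i.v. dose (n = 8 per route) in 5% ethanol, 10% HPCD and phosphate buffer, pH 7.5-8.0. At 5, 15, 30, 60, 90, 120, 240 and 360 min one rat was sacrificed per time point. EDTA plasma was assayed by high turbulence LC-MS/MS. Cmax and bioavailability were taken from oral dosing; volume of distribution is at steady state.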

[13] = test system: Mus musculus; assay: Decrease in triglycerides level in human ApoB100/CETP transgenic mouse at 5 mg/kg, po after 6 weeks relative to control; format: functional; set-up: scale not given: the % may be the effect or the level left
[14] = Plasma Cmax in Sprague-Dawley rat at 2.06 mg/kg, po; format: ADME, organism-based; set-up: dose 2.06 mg/kg, route oral; summary of the method: as §2
[15] = test system: Mus musculus; assay: Decrease in LDL level in human ApoB100/CETP transgenic mouse at 20 mg/kg, po after 6 weeks relative to control; format: functional; set-up: scale not given: the % may be the effect or the level left

O=C(O)COc1ccc(SCC=C(c2ccc(Br)cc2)c2ccc(Br)cc2)cc1Cl
EC50 [1]: 300 nM | Activity [2]: 167% | Activity [3]: 11% | Activity [4]: inactive | Activity [5]: 4% | EC50 [6]: 53 nM | Activity [7]: 5% | Activity [8]: inactive | Activity [9]: 3% | Activity [10]: inactive | Activity [11]: 5% | Vd [12]: 0.3 L/kg | Activity [13]: 15% | Cmax [14]: 508 ng/mL | Activity [15]: 35%
